# Reference: ChEMBL document CHEMBL5303300, “EUbOPEN Chemogenomics Library - Multiplex” (2023)
# Where “and” joins values, the source holds several entries; their conditions need not be identical. Identical values can stand only once.
# Columns and labels:
# Format in all cases: toxicity, cell-based
# U2OS = test: Multiplex assay against U2OS; settings: human, number of replicates 2
# How it was run: (§1)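 Hoechst33342, BioTracker Green Microtubule Cytoskeleton Dye, MitoTracker Red and Annexin V Alexa Fluor 680 were added to live cells at seeding, and imaging on a CQ1 microscope at 37°C and 5% CO2 followed compound addition. Gating by CellPathfinder machine learning separated cells into Hoechst high-intensity objects or normal cells, then normal cells into healthy, pyknosed or fragmented nuclei, then pyknosed cells into mitotic or apoptotic. Per cents of healthy-nucleus cells are reported for the tubulin, mitochondrial-mass and membrane-permeability phenotypes.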
# Fibroblast = test: Multiplex assay against human fibroblast; settings: number of replicates 2; how it was run: as §1
# HEK-293T = test: Multiplex assay against HEK293T; settings: human, number of replicates 2; how it was run: as §1
# [1] = 12 h, 1 µM, compound concentration 1 uM
# [2] = 12 h, 10 µM, compound concentration 10 uM
# [3] = 24 h, 1 µM, compound concentration 1 uM
# [4] = 24 h, 10 µM, compound concentration 10 uM
# [5] = 48 h, 1 µM, compound concentration 1 uM
# [6] = 48 h, 10 µM, compound concentration 10 uM
compound,measurement,setting,value
CC(C)c1c(NC(=O)Nc2ccc(Cl)cc2)c(=O)n(-c2ccccc2)n1C,Population Apoptotic (%),U2OS; [1],33% and 32%
same,Population Healthy Nuclei (%),U2OS; [1],66% and 85%
same,Population Hoechst High Intensity Objects (%),U2OS; [1],0%
same,Population Membrane Permeable-Phenotype (%),U2OS; [1],0%
same,Population Mitochondria Different-Phenotype (%),U2OS; [1],0%
same,Population Mitotic Cells (%),U2OS; [1],66% and 68%
same,Population Normal (%),U2OS; [1],100%
same,Population Pyknosed Nuclei (%),U2OS; [1],10% and 9%
same,Population Tubulin-Different-Phenotype (%),U2OS; [1],65% and 81%
same,Population Apoptotic (%),U2OS; [2],100% and 43%
same,Population Hoechst High Intensity Objects (%),U2OS; [2],0%
same,Population Membrane Permeable-Phenotype (%),U2OS; [2],0% and 2%
same,Population Mitochondria Different-Phenotype (%),U2OS; [2],0%
same,Population Normal (%),U2OS; [2],100% and 99%
same,Population Pyknosed Nuclei (%),U2OS; [2],6%
same,Population Tubulin-Different-Phenotype (%),U2OS; [2],85% and 66%
same,Population Apoptotic (%),U2OS; [3],50% and 26%
same,Population Healthy Nuclei (%),U2OS; [3],68% and 89%
same,Population Hoechst High Intensity Objects (%),U2OS; [3],0%
same,Population Membrane Permeable-Phenotype (%),U2OS; [3],0% and 1%
same,Population Mitochondria Different-Phenotype (%),U2OS; [3],0%
same,Population Mitotic Cells (%),U2OS; [3],50% and 73%
same,Population Normal (%),U2OS; [3],100% and 99%
same,Population Pyknosed Nuclei (%),U2OS; [3],15% and 7%
same,Population Tubulin-Different-Phenotype (%),U2OS; [3],61% and 84%
same,Population Apoptotic (%),U2OS; [4],100% and 36%
same,Population Healthy Nuclei (%),U2OS; [4],32% and 87%
same,Population Hoechst High Intensity Objects (%),U2OS; [4],0%
same,Population Membrane Permeable-Phenotype (%),U2OS; [4],0% and 2%
same,Population Mitochondria Different-Phenotype (%),U2OS; [4],0%
same,Population Normal (%),U2OS; [4],100%
same,Population Pyknosed Nuclei (%),U2OS; [4],2% and 8%
same,Population Tubulin-Different-Phenotype (%),U2OS; [4],64% and 78%
same,Population Apoptotic (%),U2OS; [5],50% and 49%
same,Population Fragmented Nuclei (%),U2OS; [5],12% and 3%
same,Population Healthy Nuclei (%),U2OS; [5],72% and 88%
same,Population Hoechst High Intensity Objects (%),U2OS; [5],0%
same,Population Membrane Permeable-Phenotype (%),U2OS; [5],0% and 1%
same,Population Mitochondria Different-Phenotype (%),U2OS; [5],0%
same,Population Mitotic Cells (%),U2OS; [5],50%
same,Population Normal (%),U2OS; [5],100% and 99%
same,Population Pyknosed Nuclei (%),U2OS; [5],15% and 7%
same,Population Tubulin-Different-Phenotype (%),U2OS; [5],62% and 85%
same,Population Apoptotic (%),U2OS; [6],100% and 55%
same,Population Healthy Nuclei (%),U2OS; [6],31% and 91%
same,Population Hoechst High Intensity Objects (%),U2OS; [6],0%
same,Population Membrane Permeable-Phenotype (%),U2OS; [6],0% and 1%
same,Population Mitochondria Different-Phenotype (%),U2OS; [6],0%
same,Population Normal (%),U2OS; [6],100%
same,Population Pyknosed Nuclei (%),U2OS; [6],1% and 5%
same,Population Tubulin-Different-Phenotype (%),U2OS; [6],77% and 80%
same,Population Apoptotic (%),Fibroblast; [1],30% and 36%
same,Population Fragmented Nuclei (%),Fibroblast; [1],9% and 13%
same,Population Healthy Nuclei (%),Fibroblast; [1],77% and 68%
same,Population Hoechst High Intensity Objects (%),Fibroblast; [1],0%
same,Population Membrane Permeable-Phenotype (%),Fibroblast; [1],5% and 3%
same,Population Mitochondria Different-Phenotype (%),Fibroblast; [1],0%
same,Population Mitotic Cells (%),Fibroblast; [1],69% and 63%
same,Population Normal (%),Fibroblast; [1],100% and 99%
same,Population Pyknosed Nuclei (%),Fibroblast; [1],13% and 17%
same,Population Tubulin-Different-Phenotype (%),Fibroblast; [1],11% and 7%
same,Total Cell Count,Fibroblast; [1],175 and 269
same,Population Apoptotic (%),Fibroblast; [2],34% and 46%
same,Population Fragmented Nuclei (%),Fibroblast; [2],9% and 7%
same,Population Healthy Nuclei (%),Fibroblast; [2],68%
same,Population Hoechst High Intensity Objects (%),Fibroblast; [2],0%
same,Population Membrane Permeable-Phenotype (%),Fibroblast; [2],2% and 11%
same,Population Mitochondria Different-Phenotype (%),Fibroblast; [2],1%
same,Population Mitotic Cells (%),Fibroblast; [2],65% and 53%
same,Population Normal (%),Fibroblast; [2],99% and 100%
same,Population Pyknosed Nuclei (%),Fibroblast; [2],21% and 24%
same,Population Tubulin-Different-Phenotype (%),Fibroblast; [2],12% and 21%
same,Total Cell Count,Fibroblast; [2],122 and 191
same,Population Apoptotic (%),Fibroblast; [3],34% and 35%
same,Population Fragmented Nuclei (%),Fibroblast; [3],10% and 14%
same,Population Healthy Nuclei (%),Fibroblast; [3],75% and 71%
same,Population Hoechst High Intensity Objects (%),Fibroblast; [3],0%
same,Population Membrane Permeable-Phenotype (%),Fibroblast; [3],5% and 6%
same,Population Mitochondria Different-Phenotype (%),Fibroblast; [3],0% and 1%
same,Population Mitotic Cells (%),Fibroblast; [3],65% and 64%
same,Population Normal (%),Fibroblast; [3],100%
same,Population Pyknosed Nuclei (%),Fibroblast; [3],13%
same,Population Tubulin-Different-Phenotype (%),Fibroblast; [3],14% and 5%
same,Total Cell Count,Fibroblast; [3],166 and 271
same,Population Apoptotic (%),Fibroblast; [4],48% and 35%
same,Population Fragmented Nuclei (%),Fibroblast; [4],5% and 6%
same,Population Healthy Nuclei (%),Fibroblast; [4],73% and 65%
same,Population Hoechst High Intensity Objects (%),Fibroblast; [4],0%
same,Population Membrane Permeable-Phenotype (%),Fibroblast; [4],7% and 6%
same,Population Mitochondria Different-Phenotype (%),Fibroblast; [4],0%
same,Population Mitotic Cells (%),Fibroblast; [4],52% and 64%
same,Population Normal (%),Fibroblast; [4],100%
same,Population Pyknosed Nuclei (%),Fibroblast; [4],20% and 27%
same,Population Tubulin-Different-Phenotype (%),Fibroblast; [4],13%
same,Total Cell Count,Fibroblast; [4],123 and 204
same,Population Apoptotic (%),Fibroblast; [5],79% and 65%
same,Population Fragmented Nuclei (%),Fibroblast; [5],14% and 17%
same,Population Healthy Nuclei (%),Fibroblast; [5],71% and 74%
same,Population Hoechst High Intensity Objects (%),Fibroblast; [5],0%
same,Population Membrane Permeable-Phenotype (%),Fibroblast; [5],2% and 6%
same,Population Mitochondria Different-Phenotype (%),Fibroblast; [5],0%
same,Population Mitotic Cells (%),Fibroblast; [5],20% and 34%
same,Population Normal (%),Fibroblast; [5],100%
same,Population Pyknosed Nuclei (%),Fibroblast; [5],13% and 8%
same,Population Tubulin-Different-Phenotype (%),Fibroblast; [5],8% and 4%
same,Total Cell Count,Fibroblast; [5],174 and 274
same,Population Apoptotic (%),Fibroblast; [6],53% and 47%
same,Population Fragmented Nuclei (%),Fibroblast; [6],17% and 14%
same,Population Healthy Nuclei (%),Fibroblast; [6],70% and 62%
same,Population Hoechst High Intensity Objects (%),Fibroblast; [6],0%
same,Population Membrane Permeable-Phenotype (%),Fibroblast; [6],8% and 10%
same,Population Mitochondria Different-Phenotype (%),Fibroblast; [6],0%
same,Population Mitotic Cells (%),Fibroblast; [6],46% and 52%
same,Population Normal (%),Fibroblast; [6],100% and 99%
same,Population Pyknosed Nuclei (%),Fibroblast; [6],11% and 23%
same,Population Tubulin-Different-Phenotype (%),Fibroblast; [6],12% and 13%
same,Total Cell Count,Fibroblast; [6],134 and 222
same,Population Apoptotic (%),HEK-293T; [1],40% and 36%
same,Population Fragmented Nuclei (%),HEK-293T; [1],3% and 2%
same,Population Healthy Nuclei (%),HEK-293T; [1],85% and 86%
same,Population Hoechst High Intensity Objects (%),HEK-293T; [1],6% and 5%
same,Population Membrane Permeable-Phenotype (%),HEK-293T; [1],3% and 2%
same,Population Mitochondria Different-Phenotype (%),HEK-293T; [1],11% and 14%
same,Population Mitotic Cells (%),HEK-293T; [1],59% and 63%
same,Population Normal (%),HEK-293T; [1],93% and 94%
same,Population Pyknosed Nuclei (%),HEK-293T; [1],10% and 11%
same,Population Tubulin-Different-Phenotype (%),HEK-293T; [1],48% and 50%
same,Total Cell Count,HEK-293T; [1],880 and 697
same,Population Apoptotic (%),HEK-293T; [2],49% and 41%
same,Population Fragmented Nuclei (%),HEK-293T; [2],2% and 4%
same,Population Healthy Nuclei (%),HEK-293T; [2],86% and 81%
same,Population Hoechst High Intensity Objects (%),HEK-293T; [2],8% and 4%
same,Population Membrane Permeable-Phenotype (%),HEK-293T; [2],4% and 6%
same,Population Mitochondria Different-Phenotype (%),HEK-293T; [2],14% and 18%
same,Population Mitotic Cells (%),HEK-293T; [2],50% and 58%
same,Population Normal (%),HEK-293T; [2],91% and 95%
same,Population Pyknosed Nuclei (%),HEK-293T; [2],11% and 14%
same,Population Tubulin-Different-Phenotype (%),HEK-293T; [2],57% and 50%
same,Total Cell Count,HEK-293T; [2],669 and 576
same,Population Apoptotic (%),HEK-293T; [3],36% and 39%
same,Population Fragmented Nuclei (%),HEK-293T; [3],5%
same,Population Healthy Nuclei (%),HEK-293T; [3],87% and 88%
same,Population Hoechst High Intensity Objects (%),HEK-293T; [3],8%
same,Population Membrane Permeable-Phenotype (%),HEK-293T; [3],4% and 3%
same,Population Mitochondria Different-Phenotype (%),HEK-293T; [3],3% and 5%
same,Population Mitotic Cells (%),HEK-293T; [3],63% and 60%
same,Population Normal (%),HEK-293T; [3],91%
same,Population Pyknosed Nuclei (%),HEK-293T; [3],6% and 5%
same,Population Tubulin-Different-Phenotype (%),HEK-293T; [3],27% and 32%
same,Total Cell Count,HEK-293T; [3],1449 and 1121
same,Population Apoptotic (%),HEK-293T; [4],54% and 40%
same,Population Fragmented Nuclei (%),HEK-293T; [4],6%
same,Population Healthy Nuclei (%),HEK-293T; [4],85% and 83%
same,Population Hoechst High Intensity Objects (%),HEK-293T; [4],8% and 5%
same,Population Membrane Permeable-Phenotype (%),HEK-293T; [4],3%
same,Population Mitochondria Different-Phenotype (%),HEK-293T; [4],5% and 8%
same,Population Mitotic Cells (%),HEK-293T; [4],45% and 59%
same,Population Normal (%),HEK-293T; [4],91% and 94%
same,Population Pyknosed Nuclei (%),HEK-293T; [4],7% and 10%
same,Population Tubulin-Different-Phenotype (%),HEK-293T; [4],37% and 33%
same,Total Cell Count,HEK-293T; [4],1033 and 815
same,Population Apoptotic (%),HEK-293T; [5],10% and 15%
same,Population Fragmented Nuclei (%),HEK-293T; [5],14% and 10%
same,Population Healthy Nuclei (%),HEK-293T; [5],83% and 86%
same,Population Hoechst High Intensity Objects (%),HEK-293T; [5],9% and 10%
same,Population Membrane Permeable-Phenotype (%),HEK-293T; [5],5% and 3%
same,Population Mitochondria Different-Phenotype (%),HEK-293T; [5],0%
same,Population Mitotic Cells (%),HEK-293T; [5],89% and 84%
same,Population Normal (%),HEK-293T; [5],90% and 89%
same,Population Pyknosed Nuclei (%),HEK-293T; [5],2% and 3%
same,Population Tubulin-Different-Phenotype (%),HEK-293T; [5],13% and 15%
same,Total Cell Count,HEK-293T; [5],3573 and 2488
same,Population Apoptotic (%),HEK-293T; [6],16% and 17%
same,Population Fragmented Nuclei (%),HEK-293T; [6],15% and 13%
same,Population Healthy Nuclei (%),HEK-293T; [6],81% and 83%
same,Population Hoechst High Intensity Objects (%),HEK-293T; [6],8% and 9%
same,Population Membrane Permeable-Phenotype (%),HEK-293T; [6],7% and 4%
same,Population Mitochondria Different-Phenotype (%),HEK-293T; [6],0% and 1%
same,Population Mitotic Cells (%),HEK-293T; [6],83% and 82%
same,Population Normal (%),HEK-293T; [6],91% and 90%
same,Population Pyknosed Nuclei (%),HEK-293T; [6],3% and 2%
same,Population Tubulin-Different-Phenotype (%),HEK-293T; [6],19% and 15%
same,Total Cell Count,HEK-293T; [6],2549 and 1775
